A short description of series [1]: Aqueous stability of the compound at pH 1.2 assessed as compound decomposition measured after 24 hrs by HPLC analysis. The class given is physicochemical. Particulars: aqueous solution, read-out: Drug degradation. An outline of the steps:
(§1)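 Compounds at 10 μg/mL in Japanese Pharmacopoeia 17th ed. disintegration-test fluids (first fluid pH 1.2, second fluid pH 6.8), with 10% DMSO if needed, held at 37 °C. HPLC run at start and at 24 h. Decomposition derived from peak areas as residual content.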

Series [2] can be described thus: Aqueous stability of the compound at pH 6.8 assessed as compound decomposition measured after 24 hrs by HPLC analysis. The class given is physicochemical. Particulars: aqueous solution, read-out: Drug degradation. A digest of the protocol: as §1
Series [3] can be described thus: Cmax in mouse plasma at 60 mg/kg, po. The class given is ADME, organism-based. Set-up: dose 60 mg/kg, route po.
Series [4] in a line: Tmax in mouse plasma at 10 mg/kg, sc. In kind it is ADME, organism-based.
Series [5] in a line: Cmax in mouse plasma at 10 mg/kg, sc. The class given is ADME, organism-based. Further details: dose 10 mg/kg, route sc.
A short description of series [6]: Tmax in mouse plasma at 60 mg/kg, po. In kind it is ADME, organism-based.
A short description of series [7]: MRT in mouse plasma at 60 mg/kg, po. In kind it is ADME, organism-based.
Series [8] can be described thus: MRT in mouse plasma at 10 mg/kg, sc. In kind it is ADME, organism-based.
A further series concerns Mus musculus. As to the kind of experiment: In vivo inhibition of entero-peptidase in mouse assessed as increase in fecal protein content at 60 mg/kg, po. In kind it is functional, organism-based. An outline of the steps: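 HFD-fed male mice (D12079B diet, 14–21 weeks old) dosed orally at 60 mg/kg, with 0.5% methylcellulose as vehicle. Whole feces collected overnight and fecal protein output determined.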

The nature of series [9]: Oral bioavailability in non-fasted Sprague-Dawley rat plasma at 1 mg/kg administered as cassette dose by LC/MS/MS analysis. The class given is ADME, organism-based. Particulars: in vivo, BLD = below limit of detection. An outline of the steps: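 Non-fasted SD rats given cassette oral dose of 1 mg/kg, suspended in 0.5% methylcellulose. Plasma obtained from collected blood; compound measured by LC–MS/MS.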

The test system of series [10] is Rattus norvegicus. Put plainly: Anti-obesity activity in diet-induced obese F344/Jcl rat model assessed as increase in fecal protein output at 1 to 10 mg/kg, po measured on day 28. The class given is functional, organism-based. Particulars: dose 1-10 mg/kg, time 28.0 day. A digest of the protocol:
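Male DIO F344/Jcl rats on HFD D12451 (45 kcal % fat), n = 6 per group. Oral dosing at 1, 3 or 10 mg/kg in 0.5% methylcellulose vehicle for 4 weeks from 36 weeks of age. Fecal protein output measured; mean ± SD; statistics vs vehicle.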

In series [11] the test system is Rattus norvegicus. As to the kind of experiment: Anti-obesity activity in diet-induced obese F344/Jcl rat model assessed as reduction in food intake at 1 to 10 mg/kg, po administered for 28 days. The conditions noted are these: dose 1-10 mg/kg, time 28.0 day. In kind it is functional, organism-based. An outline of the steps: (§2)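 Male DIO F344/Jcl rats fed HFD D12451 (45 kcal % fat, 20 kcal % protein, 35 kcal % carbohydrate) from six weeks of age. Oral dosing in 0.5% methylcellulose vehicle starts at 36 weeks of age and continues 4 weeks. Body weight recorded every 1–4 days. n = 6 per group; mean ± SD; Dunnett's t-test or one-tailed Williams' test vs vehicle.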

In series [12] the test system is Rattus norvegicus. Put plainly: Anti-obesity activity in diet-induced obese F344/Jcl rat model assessed as body weight loss administered orally for 28 days measured every 4 days. The class given is functional, organism-based. The conditions noted are these: route po, time 4.0 weeks, DDE = dose-dependent effect. A digest of the protocol: as §2
Series [13] can be described thus: Permeability of the compound at pH 7.4 by PAMPA. In kind it is ADME. The conditions noted are these: read-out: permeability.
A short description of series [14]: Permeability of the compound at pH 5.0 by PAMPA. The class given is ADME. Particulars: read-out: permeability.
Series [15] concerns the target Enteropeptidase (Homo sapiens) (UniProt P98073). As to the kind of experiment: Inhibition of human recombinant Enteropeptidase assessed as inhibition based on initial velocity using 5FAM-Abu-Gly-Asp -Asp-Asp -Lys-Ile-Val-Gly-Gly-Lys-(CPQ2)-Lys-Lys-NH2 as substrate by fluorescence based plate reader method. The conditions noted are these: TDE = time-dependent effect. A digest of the protocol:
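Human recombinant enzyme prepared as a 24 mU/mL solution in 50 mM tricine pH 8.0, 0.01% Tween 20, 10 mM CaCl2. Compound in DMSO/buffer mixed with 2.1 μM substrate solution; enzyme added to start the reaction at room temperature. Fluorescence (ex 485/em 535 nm) read at 6 min. Inhibition taken relative to no-compound and no-enzyme controls. IC50 with 95% CI.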

SMILES strings stand for the structures. Active and inactive are the calls of the source. The rule behind the calls is not given here. A value given as a limit tells only on which side of the number the result lay.

Sequence of Enteropeptidase (Homo sapiens) (P98073 2-784 limits assumed): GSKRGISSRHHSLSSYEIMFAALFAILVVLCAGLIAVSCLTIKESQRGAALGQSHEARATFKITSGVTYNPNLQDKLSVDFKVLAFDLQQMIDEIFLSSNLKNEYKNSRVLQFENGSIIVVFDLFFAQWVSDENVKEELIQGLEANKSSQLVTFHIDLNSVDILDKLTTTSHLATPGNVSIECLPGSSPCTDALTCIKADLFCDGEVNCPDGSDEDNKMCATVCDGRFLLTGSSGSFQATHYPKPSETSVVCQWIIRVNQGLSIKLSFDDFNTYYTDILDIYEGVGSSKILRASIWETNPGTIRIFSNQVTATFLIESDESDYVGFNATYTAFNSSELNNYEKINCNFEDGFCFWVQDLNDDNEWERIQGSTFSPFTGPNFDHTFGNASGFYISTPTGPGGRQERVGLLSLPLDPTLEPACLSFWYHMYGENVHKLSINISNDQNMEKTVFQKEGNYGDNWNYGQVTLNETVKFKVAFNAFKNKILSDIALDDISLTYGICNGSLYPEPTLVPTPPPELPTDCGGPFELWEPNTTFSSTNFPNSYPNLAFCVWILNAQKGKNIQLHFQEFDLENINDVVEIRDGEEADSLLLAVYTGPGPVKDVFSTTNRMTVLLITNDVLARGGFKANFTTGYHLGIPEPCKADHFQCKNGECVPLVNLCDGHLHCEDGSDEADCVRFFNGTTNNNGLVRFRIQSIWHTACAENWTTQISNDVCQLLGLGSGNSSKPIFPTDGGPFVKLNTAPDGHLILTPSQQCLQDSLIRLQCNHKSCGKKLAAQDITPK
Sequence of Enteropeptidase (Homo sapiens) (P98073 785-1019 limits assumed): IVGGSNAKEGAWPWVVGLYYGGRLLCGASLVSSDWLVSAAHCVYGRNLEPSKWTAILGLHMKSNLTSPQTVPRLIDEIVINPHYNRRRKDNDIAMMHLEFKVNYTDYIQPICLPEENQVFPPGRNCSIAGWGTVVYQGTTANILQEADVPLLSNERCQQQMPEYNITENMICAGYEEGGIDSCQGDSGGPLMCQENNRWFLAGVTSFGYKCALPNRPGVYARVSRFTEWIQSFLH

On to `N=C(N)Nc1ccc(C(=O)Oc2cccc(C(=O)N[C@@H](CC(=O)O)C(=O)O)c2)cc1`, for which the degraded at 24 h came to 3.9% in [1] and 8.6% in [2].

In the case of `Cl.N=C(N)Nc1ccc(C(=O)Oc2ccc(CC(=O)N[C@@H](CC(=O)O)C(=O)O)cc2)cc1`, the Cmax was 1360 ng/mL in series [3] and 13400 ng/mL in series [5]. Also, the values for the Tmax in series [4] and in [6] were 0.5 h and 1.67 h, respectively. Further, the figures for the degraded at 24 h in [1] and in [2] were 2.5% and 5%, respectively. The MRT is 5.07 h in series [7] and 0.98 h in series [8]. Moreover, the inhibition result in the series on Mus musculus was “Active”.

Regarding `N=C(N)Nc1ccc(C(=O)Oc2cccc(CC(=O)N[C@@H](CC(=O)O)C(=O)O)c2)cc1`, the figures for the degraded at 24 h in series [1] and in [2] were 2.8% and 5.8%, respectively.

Take `N=C(N)Nc1ccc(C(=O)Oc2cccc(C3=NO[C@](CC(=O)O)(C(=O)O)C3)c2)cc1`: in series [9], the F result is recorded as “Bld”. Moreover, the outcome in the series on Rattus norvegicus [10] and in the series with Rattus norvegicus [11] was Active. Further, the Activity entry with Rattus norvegicus [12] is “Dde”.

As to `N=C(N)Nc1ccc(C(=O)Oc2ccc(CC(=O)NCC(=O)O)cc2)cc1.O=C(O)C(F)(F)F`, the Papp in [13] and in series [14] was 0.2 ×10⁻⁶ cm/s in each case. Further, the inhibition entry in [15] was “Tde”.

As to `CS(=O)(=O)O.N=C(N)Nc1ccc(C(=O)Oc2ccccc2)cc1`, the Papp in series [13] and in [14] was under 0.2 ×10⁻⁶ cm/s in each case. Besides, the inhibition entry in series [15] was “Tde”.

(Values after ChEMBL document CHEMBL5126593, “Design, Synthesis, and Biological Evaluation of a Novel Series of 4-Guanidinobenzoate Derivatives as Enteropeptidase Inhibitors with Low Systemic Exposure for the Treatment of Obesity” (J Med Chem, 2022).)
